A selection: hits, their analogues and other compounds. The true share with any hit is near 3.5%.
MrgX1 ag = agonists of human MrgX1 receptor, primary screen, HEK293 cells, Fluo-4 calcium flux; Fluo-4 calcium fluorescence, agonist mode; hits give high values; Mas-related G-protein coupled receptor member X1 (Homo sapiens), Q96LB2; AID 588627, 2011; B-score at 10 µM; 310,000 tested, 0.44% active;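 active means calcium response B-score plate-corrected fluorescence ratio at least 3 library SD, with starting fluorescence B-score inside 5 SD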
Target sequence (Q96LB2 whole entry, looked up): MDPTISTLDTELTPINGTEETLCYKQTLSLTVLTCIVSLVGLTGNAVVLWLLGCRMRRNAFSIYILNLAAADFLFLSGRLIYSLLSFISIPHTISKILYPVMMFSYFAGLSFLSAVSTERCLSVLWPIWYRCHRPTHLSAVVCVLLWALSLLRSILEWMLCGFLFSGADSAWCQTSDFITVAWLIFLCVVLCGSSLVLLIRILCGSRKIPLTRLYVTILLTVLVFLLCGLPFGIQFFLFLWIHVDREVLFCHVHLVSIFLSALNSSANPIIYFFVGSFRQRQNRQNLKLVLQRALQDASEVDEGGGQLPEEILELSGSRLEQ
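Material – MrgX1-expressing HEK293 cells · Input – 15,000 cells seeded per well · Dosing – compound as first of three additions · Times – overnight seeding, then 1 h dark dye loading · Measured by – kinetic Fluo-4 NW fluorescence of intracellular calcium · Read-out – B-scored fluorescence response ratio · Benchmarks – positive and negative control wells on each plate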
RGS4 inh = RGS4 inhibitors, primary screen, cell-based, HEK293 M3R inducible RGS4, calcium flux. Regulator of G-protein signaling 4 (Homo sapiens), P49798. Fluo-4 calcium flux; hits give high values; triggered by carbachol at its EC20. B-score at 10 µM. 310,000 tested, 0.45% active. AID 463165, 2010;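 active means B-score, a plate-corrected calcium signal, over three deviations above library mean, with baseline fluorescence within five deviations of library mean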;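 further: RGS4 expression induced by doxycycline in cells with stable M3 receptor; B-score is computed from the integrated fluorescence ratio over baseline after carbachol; higher B-score means a larger calcium signal and so more RGS4 inhibition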
Target sequence (P49798 whole entry, looked up): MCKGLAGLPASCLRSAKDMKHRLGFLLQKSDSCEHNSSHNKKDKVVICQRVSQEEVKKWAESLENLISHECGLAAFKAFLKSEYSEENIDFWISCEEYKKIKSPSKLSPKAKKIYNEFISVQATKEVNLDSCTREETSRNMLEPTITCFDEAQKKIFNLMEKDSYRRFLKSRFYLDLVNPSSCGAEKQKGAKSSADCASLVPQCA
RGS4 act = RGS4 potentiators or activators, primary screen, cell-based, HEK293 M3R inducible RGS4, calcium flux; carbachol calcium flux Fluo4; hits give low values; B-score at 10 µM; 310,000 tested, 0.92% active; AID 463111, 2010;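 active means B-score of the integrated calcium signal more than 4 SD below the library mean, with starting fluorescence not abnormally high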;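 further: negative B-score means reduced calcium response which marks RGS4 activation or potentiation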
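test system = M3R-expressing HEK293 line, RGS4 induced by doxycycline | probe or stimulus = carbachol at ECmax as muscarinic agonist stimulus | timing = dye loading 30 min 37 °C, buffer rest 30 min RT | signal = calcium dye Fluo4 fluorescence | evaluation = B score from integrated fluorescence ratio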
MrgX1 antag = antagonists of human MrgX1 receptor, primary screen, HEK293 cells, Fluo-4 calcium flux; Mas-related G-protein coupled receptor member X1 (Homo sapiens), Q96LB2; BAM8-22 antagonism; hits give low values; B-score at 10 µM; 310,000 tested, 1.3% active;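 active means calcium-response B-score plate-corrected more than 3 library SD below zero, starting fluorescence within 5 deviations, no agonist response on first addition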;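 further: peak minus trough fluorescence over baseline after final BAM8-22 challenge near maximal dose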
MrgX1 PAM = positive allosteric modulators of MrgX1, primary screen, HEK293 cells, Fluo-4 calcium flux; 310,000 tested, 0.63% active; AID 588675, 2011; FDSS; hits give high values; Mas-related G-protein coupled receptor member X1 (Homo sapiens), Q96LB2; B-score at 10 µM;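 active means plate-corrected calcium response at least 3 library SD above typical, normal starting fluorescence, not activating the receptor alone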;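 further: compound read alongside a low EC10 to EC30 dose of BAM8-22 agonist; peak minus trough fluorescence over baseline measured at the second addition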
MrgX1 antag conf = MrgX1 receptor antagonists, duplicate retest, confirmation, HEK293 cells, Fluo-4 calcium flux. shares compounds with MrgX1 antag. BAM8-22 calcium flux; hits give low values. remaining BAM8-22 calcium response % of control (hits give low values), % at 10 µM. 2,300 tested, 19% active. AID 602420, 2012;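 active means remaining agonist calcium response no higher than 100% minus 3 SD of agonist-only control wells, with starting fluorescence near control levels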;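 further: agonist BAM8-22 given at a near maximal EC90 to ECmax level; peak minus minimum fluorescence divided by baseline after agonist addition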
HEK293 Ca flux = nonspecific calcium signal in parental HEK293, confirmation, counter-screen for MrgX1 antagonist project, parental HEK293 cells, Fluo-4 calcium flux; shares compounds with MrgX1 antag; fluorescence ratio F(max-min)/F0 at 10 µM; 4,000 tested, 2% active; Fluo-4 calcium fluorescence, FDSS;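 active means duplicate-averaged calcium fluorescence ratio at least three times the standard deviation of buffer wells, a nonspecific response in parental cells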
HEK293 Ca counter = calcium response in parental HEK293 cells, primary screen, counter-screen for MrgX1 allosteric activator project, cell-based, Fluo-4 calcium flux, duplicate. shares compounds with MrgX1 antag. Fluo-4 fluorescence ratio; hits give high values. fluorescence ratio F(max-min)/F0 at 10 µM. 4,000 tested, 0.4% active;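 active means calcium fluorescence ratio, averaged over duplicates, at least 3 SD of the buffer-well ratio, meaning a nonspecific response in receptor-free cells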;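 further: untransfected parental HEK293 lacking MrgX1 used as counterscreen for MrgX1 allosteric activators; fluorescence change taken during the second addition on a kinetic imager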
HEK293 Ca cntr2 = calcium response in parental HEK293 cells, primary screen, counter-screen for MrgX1 agonist project, cell-based, Fluo-4 calcium flux, duplicate, agonist mode | Fluo-4 calcium fluorescence (FDSS); hits give high values | 4,000 tested, 8.7% active | fluorescence ratio F(max-min)/F0 at 10 µM | shares compounds with MrgX1 antag;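 active means calcium fluorescence ratio at least three times the spread of buffer wells, meaning a non-specific response in parental cells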
Starred values were filed as active, the others as inactive; i = inactive; . = no result given.

SMILES | MrgX1 ag | RGS4 inh | RGS4 act | MrgX1 antag | MrgX1 PAM | MrgX1 antag conf | HEK293 Ca flux | HEK293 Ca counter | HEK293 Ca cntr2
COc1cnc(-c2ccccn2)nc1Oc1ccccc1Cl | i | i | i | i | i | . | . | . | .
CCN(CC)c1ccc(N=Cc2ccc(N(CC)CC)cc2O)cc1 | i | i | i | -8.2* | i | i | 0.24* | i | 46*
Cc1ccc(S(=O)(=O)NC(C)(C)CSc2ncccn2)cc1 | i | i | i | -9.9* | i | i | i | i | i
CC(NC(=O)CSc1nnc(-c2cccnc2)n1N)c1ccccc1 (stereo not given) | i | i | i | -4.6* | i | i | i | i | i
COC(=O)C(Cc1c[nH]c2ccccc12)N1CCS(=O)(=O)CC1 (stereo not given) | i | i | i | -5.7* | i | i | i | i | i
CCOC(=O)c1cnc2c(C)cccc2c1Nc1cccc(C(=O)O)c1 | i | i | i | i | i | . | . | . | .
Cc1cccc2sc(NC(=O)c3ccc(Cl)s3)nc12 | i | i | i | -7.1* | i | i | i | i | i
Cc1cccc(C)c1OC(=O)CN(c1ccc(Cl)cc1)S(C)(=O)=O | i | i | i | -7.1* | i | i | i | i | i
O=[N+]([O-])c1cccc(NC(=S)N2CCN(c3ccccn3)CC2)c1 | i | i | i | i | i | . | . | . | .
Cc1ccccc1C(=O)NC1CCN(CC(=O)NC2CCCCC2)CC1 | i | i | i | i | i | . | . | . | .
COC1=CC(=O)CC(C)C12Oc1cc(OC)cc(OC)c1C2=O (stereo not given) | i | i | i | -5.9* | i | i | i | i | i
CCOc1ccc(S(=O)(=O)Nc2ccc(S(=O)(=O)N3CCCCC3)cc2)cc1 | i | i | i | -5.3* | i | i | i | i | i
COc1ccc(OC(=O)COc2cccc(C)c2)cc1 | i | i | i | i | i | . | . | . | .
CCc1nnc(NC(=O)c2nc(S(=O)(=O)Cc3ccc(C)cc3)ncc2Cl)s1 | i | i | i | -7.2* | i | 73%* | i | i | i
C=CCn1c(C(C)C)nc2ccccc21 | i | i | i | -6.7* | i | i | i | i | i
COc1cc(CNC(C)(C)CO)ccc1OCC(=O)NC(C)(C)C | i | i | i | i | i | . | . | . | .
Cc1cc(C)c(OCC(=O)Nc2nnc(-c3ccco3)o2)c(C)c1 | i | i | i | i | i | . | . | . | .
Cc1ccc(-n2c(-c3ccc(Br)cc3)c[n+]3c2CCc2ccc4cccnc4c2-3)cc1 | i | i | i | -11* | i | 19%* | i | i | i
Cc1cccc(NC(=O)CSc2nccn2Cc2ccco2)c1C | i | i | i | i | i | . | . | . | .
CCCn1c(=N)n(CC(=O)c2cccs2)c2ccccc21 | i | i | i | -4.6* | i | i | i | i | i
Cc1cccnc1NC(=S)NC(=O)c1cncc(Br)c1 | i | i | i | -4.6* | i | i | i | i | i
CCCCn1c(SCC(=O)Nc2cc(C)on2)nc2c1c(=O)n(C)c(=O)n2C | i | i | i | i | i | . | . | . | .
O=C(NNC1=C(C(=O)C(F)(F)F)CCC1)c1ccccc1O | i | i | i | i | i | . | . | . | .
CCOC(=O)Cc1csc(NC(=O)c2c(O)c3c(n(CC(C)C)c2=O)CCCC3)n1 | i | i | i | -6.8* | i | 81%* | i | i | i
O=C(Nc1nccs1)C1CC(=O)N(c2ccc(F)cc2)C1 (stereo not given) | i | i | i | i | i | . | . | . | .
SMILES | MrgX1 ag | RGS4 inh | RGS4 act | MrgX1 antag | MrgX1 PAM | MrgX1 antag conf | HEK293 Ca flux | HEK293 Ca counter | HEK293 Ca cntr2
Cc1ccccc1N(CC(=O)N1CCN(c2ccccc2)CC1)S(C)(=O)=O | i | i | i | -7.7* | i | i | i | i | i
O=C(Nc1nnc(C2CC2)s1)c1ccc(Cl)c(S(=O)(=O)N2CCc3ccccc3C2)c1 | i | i | i | -6.4* | i | 63%* | i | i | i
S=C(Nc1cccc2ccccc12)NC1CCCCC1 | i | i | i | -5.4* | i | i | i | i | i
Cc1cccc(/C=C/C(=O)c2ccc(NC3=NCCCS3)cc2)c1 | i | i | i | i | i | . | . | . | .
COc1nccnc1NS(=O)(=O)c1ccc(N)cc1 | . | i | i | . | . | . | . | . | .
CCN(CC)S(=O)(=O)c1ccc(NC2c3ncccc3C(=O)N2Cc2ccccc2)cc1 (stereo not given) | i | i | i | -9.3* | i | i | i | i | i
COc1ccc(-n2c(SCC(=O)NCC3CCCO3)nc3c([nH]c4ccccc43)c2=O)cc1 (stereo not given) | i | i | i | i | i | . | . | . | .
Cc1ccc2nc3sc(C(=O)Nc4ccc(N5CCOCC5)cc4)c(N)c3cc2c1 | . | i | i | . | . | . | . | . | .
CCOc1ccc(-c2nnn(CC(=O)c3cc(OC)ccc3OC)n2)cc1 | i | i | i | -4.7* | i | 81%* | i | i | i
Cc1nn(-c2ccccc2)c2c1cc1c(=O)n(C)c(=O)nc-1n2-c1ccccc1F | i | i | i | i | i | . | . | . | .
O=C(CNC(=O)c1ccccc1F)N/N=C/c1cccnc1 | i | i | i | i | i | . | . | . | .
O=C(CCNC(=O)c1ccc(Br)cc1)NCc1ccncc1 | i | i | i | -6.1* | i | i | i | i | i

Screening data deposited in PubChem by Johns Hopkins Ion Channel Center.
